The text below walks through data of ChEMBL document CHEMBL4513216, “Probing the Open Global Health Chemical Diversity Library for Multistage-Active Starting Points for Next-Generation Antimalarials” (ACS Infect Dis, 2020).

Molecules are shown by their SMILES.

The nature of the data set: Toxicity liver stage against HepG2, at 10uM. The format is cell-based. Also noted: test concentration 10 uM, cell line HepG2-A16-CD81EGFP. The conditions noted are these: human, HepG2-A16-CD81EGFP cells; read-out: INHIBITION
An outline of the steps: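 Uninfected HepG2-A16-CD81EGFP cells, 3 × 10^3 per well, 1536-well, plated on prespotted compound at 10 μM final, parasite-free screening media added to match infected plates; puromycin 10 μM positive, DMSO 0.5% negative; run in parallel with 48 h PbLuc assay at 37 °C, 5% CO2; viability by CellTiter-Glo luminescence, normalized to controls.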
As to `CCS(=O)(=O)c1ccc2oc([C@H]3CCN(Cc4ccccn4)C3)nc2c1`, the cytotoxicity at 10 µM was -0.125%.

For `O=C(Nc1ccccc1)[C@H]1CN2CC[C@H]1C[C@@H]2Cn1cc(CCO)nn1`, the cytotoxicity at 10 µM was -0.843%.

In the case of `O=C([C@@H]1Cc2[nH]cnc2CN1CC1CC1)N1CCCC1`, the cytotoxicity at 10 µM was found to be 2.5%.

Turning to `O=C(c1cccnc1Oc1ccc(Cl)cc1)N1CC[C@@H](O)C1`, the cytotoxicity at 10 µM is -3.36%. With `CCOc1ccc(NC(=O)C2OC(c3cccs3)=NN2C(C)=O)cc1` (stereo unspecified), the cytotoxicity at 10 µM is 4.77%.

In the case of `O=C1CC(c2ccccc2)c2c(c(C(=O)O)cn2-c2ccccc2)N1` (stereo unspecified), the cytotoxicity at 10 µM is -0.0616%.

For the compound `CN(C)S(=O)(=O)N1CCN(C(=O)c2cc(-c3ccc(Br)s3)n[nH]2)CC1`, the cytotoxicity at 10 µM is -2.66%.

In the case of `CN(C)C(=O)N1Cc2ccccc2C2(CCN(C3CCOCC3)CC2)C1`, the cytotoxicity at 10 µM stood at 7.21%. `CC(C)CNC(=O)N1C[C@H]2CCN[C@H]2C1`: the cytotoxicity at 10 µM came to 7.12%. Then `C[C@@H]1CN(C(=O)c2ccccc2F)C[C@]12CCN(CCN(C)C)C2=O`, with 3%. Consider `CCc1cnc(N2CCC3(CC2)CCN(c2cnn(C)c2)C3=O)nc1`, for which the cytotoxicity at 10 µM was -2.2%.

Turning to `CNC(=O)C1CCC2(CCN(c3ncc(C)cn3)CC2)CO1` (stereo unspecified), the cytotoxicity at 10 µM is -4.66%. As for `CN(C)C(=O)CN1CCC2(CCCN(c3ncc(F)cn3)C2)C1=O` (stereo unspecified), the cytotoxicity at 10 µM came out at 9.51%.

For `CC(C)CNc1nc(C(=O)/N=c2\[nH]nc(C(C)(C)C)s2)cs1`, the cytotoxicity at 10 µM is 9.6%.

Turning to `CC(C)CC(=O)N1CCCn2cnc(CN3CCCC3=O)c2C1`, the cytotoxicity at 10 µM was -6.42%. As for `CCn1ccc(-c2cc(C(=O)O)n3nc(C(F)(F)F)c(Br)c3n2)n1`, the cytotoxicity at 10 µM is -1.47%. Then `CC(C)C(=O)NCCc1cc2nc(-c3ccncc3)ccn2n1`, with 4.94%; and `O=C(CCCc1ccccn1)Nc1cccc(N2CCCNC2=O)c1`, with 1.94%. Turning to `CNS(=O)(=O)c1cccc(CNCc2ccsc2)c1`, the cytotoxicity at 10 µM is -2.54%. As for `Cc1nn(C)c(Cl)c1C1CCCN1c1ncnc2c1CCC2` (stereo unspecified), the cytotoxicity at 10 µM is 19.1%. `CCCn1cc(NC(=O)Nc2ccc(F)c(C(=O)NC)c2)cn1`: the cytotoxicity at 10 µM stood at 6.98%.

As to `CCOc1ccccc1C(=O)NCc1nncn1C1CC1`, the cytotoxicity at 10 µM worked out at 3.3%.

Turning to `COc1cc(CNC(=O)c2cc(Cl)ccc2F)ccn1`, the cytotoxicity at 10 µM is -2.69%. In the case of `CC(NC(=O)NC1CC1)c1nc(-c2ccccc2)cs1` (stereo unspecified), the cytotoxicity at 10 µM is -5.83%. As to `CCOCCN1CCN(CCOC)CC1C` (stereo unspecified), the cytotoxicity at 10 µM is -4.2%. Turning to `OC(CNCCn1cccn1)COc1cccc(C(F)(F)F)c1` (stereo unspecified), the cytotoxicity at 10 µM is -19.7%. `O=C(NC1CCC(O)CC1)c1cnc2c(cnn2C2CCCC2)c1` (stereo unspecified): the cytotoxicity at 10 µM is -3.79%.

Take `COc1ccc(CNCC2CN(C3CC3)CCO2)cc1F` (stereo unspecified): the cytotoxicity at 10 µM was -12.4%. For `Cc1ccc(C)c(S(=O)(=O)CCN2CCCC2Cn2cncn2)c1` (stereo unspecified), the cytotoxicity at 10 µM was -8.5%. `Cc1nc(CN(C)Cc2cc3c(cc2OC(F)F)OCO3)oc1C`: the cytotoxicity at 10 µM is 2.22%. As for `CC(=O)NCCNC(=O)NCCCc1cccc(F)c1`, the cytotoxicity at 10 µM was found to be 10.5%. Take `O=C(CCCOc1ccccc1F)Nc1cc[nH]n1`: the cytotoxicity at 10 µM is -11%. Turning to `CC(NC(=O)C(C)(C)C#N)c1ccc(OCC2CC2)c(F)c1` (stereo unspecified), the cytotoxicity at 10 µM was found to be 2.31%. Turning to `Cc1ccc(S(N)(=O)=O)cc1C(=O)NCC1Cc2ccccc2O1` (stereo unspecified), the cytotoxicity at 10 µM is 3.04%. Regarding `Cc1cccc(N(C)Cc2nc3c(cnn3C)c(=O)[nH]2)c1C`, the cytotoxicity at 10 µM was -9.23%. With `CCN(Cc1nc2c(cnn2C)c(=O)[nH]1)c1cc(C)ccc1C`, the cytotoxicity at 10 µM is -11.3%. As to `CCc1cnc(CN2CCC(O)(c3cc(OC)cc(OC)c3)CC2)o1`, the cytotoxicity at 10 µM is -0.276%. Consider `CN(Cc1ccc(Br)s1)Cn1nc(-c2ccccc2)oc1=O`, for which the cytotoxicity at 10 µM was determined as 4.86%. Take `CN(C(=O)CNc1ccc(C#N)cc1)C1CCN(c2ccccn2)CC1`: the cytotoxicity at 10 µM stood at 18.7%. For `O=C(O)CSc1nc(-c2ccc3c(c2)CCC3)n[nH]1`, the cytotoxicity at 10 µM came to 1.88%. Then `CC(C)c1nc2n(n1)CC(NCCc1cccs1)CC2` (stereo unspecified), with -5.71%. Then `CNS(=O)(=O)c1cccc(CNC(=O)c2cnn(C)c2C)c1`, with 0.857%.

Turning to `CCCC(C#N)NC(=O)Cc1csc(CC)n1` (stereo unspecified), the cytotoxicity at 10 µM is -2.08%. Then `CC(C)CCN(C(=O)CCn1cc(S(N)(=O)=O)cn1)C1CC1`, with 3.92%; and `Cc1ccc(C(=O)NCC2CCN(C)c3ccccc32)c(=O)[nH]1` (stereo unspecified), with 12.6%.

As to `CC1CN=C(N2CCN(C(=O)Nc3nc(-c4ccccc4)ns3)CC2)S1` (stereo unspecified), the cytotoxicity at 10 µM is 10.6%. Take `CN(C)CC(=O)N1CCO[C@@H]2CC(COCc3ccncc3)C[C@H]21` (stereo partly specified): the cytotoxicity at 10 µM was -108%. Consider `O=S(=O)(NCC1CCCN(Cc2ccccc2F)C1)C1CC1` (stereo unspecified), for which the cytotoxicity at 10 µM was -8.27%.

`Cn1cc(Cl)c(CN(Cc2ccsc2)CC2CCCO2)n1` (stereo unspecified): the cytotoxicity at 10 µM is -3.84%.

Turning to `COc1cccc(N2CCN(Cc3nccc(OC)c3OC)CC2=O)c1`, the cytotoxicity at 10 µM came out at 3.63%.

Consider `Cc1nc(C(=O)N[C@H]2COC[C@@H]2N2CCCCC2)cs1`, for which the cytotoxicity at 10 µM was found to be 15.5%. Consider `CC(C)(C)SCCN1CC(=O)N2CC[C@@H](O)C[C@H]2C1=O`, for which the cytotoxicity at 10 µM amounted to 4.01%. Consider `CCNC(=O)[C@@H]1C[C@@H](N)CN1C(=O)c1[nH]c2ccccc2c1CC`, for which the cytotoxicity at 10 µM stood at 0.106%. Regarding `Cc1cccn2cc(C(=O)N3CCCN(CC4CC4)C(C(C)C)C3)nc12` (stereo unspecified), the cytotoxicity at 10 µM is 1.46%. With `Cc1cc(CN(C)C(=O)C2CCC(=O)N(CC3CCCCC3)C2)n[nH]1` (stereo unspecified), the cytotoxicity at 10 µM stood at 1.85%. As to `CCNC(=O)[C@@H]1C[C@@H](N)CN1C(=O)Cc1cc(C)ccc1C`, the cytotoxicity at 10 µM came out at 1.87%. For the compound `Cc1cc(C)n(CCNC(=O)c2ncc[nH]2)c(=O)n1`, the cytotoxicity at 10 µM was determined as 2.84%. Then `CC(=O)Nc1cccc(C(=O)Nc2cnc3n2CCCC3)c1`, with 4.36%; and `COC(=O)c1cccn1C1CCN(C(=O)c2ccc(C)cc2O)CC1`, with -6.97%. Turning to `Cc1cc(CN(C)C2CCCN(Cc3noc(C4CC4)n3)C2)on1` (stereo unspecified), the cytotoxicity at 10 µM was -1.68%.

In the case of `O=C(NCc1ccccc1Cn1cncn1)C1CCC1`, the cytotoxicity at 10 µM was -4.43%. Under `O=C(CCCOc1ccc(F)cc1F)N1CCCC(n2cccn2)C1` (stereo unspecified) stands -4.75%. Then `CC(=O)Nc1nc(CN2CCn3c(C)nnc3C2)cs1`, with -1.68%; and `CCNC(=O)CNCc1c(C(C)C)nn(C)c1N1CCOCC1`, with -6.45%. For `Cc1nc(C2CCCN(C(=O)c3cc4c(s3)CCCC4)C2)no1` (stereo unspecified), the cytotoxicity at 10 µM is -7.03%. Under `Cc1nn(C)c(Cl)c1C1CCCN1Cc1cccc(C(N)=O)c1` (stereo unspecified) stands -6.22%. For the compound `Cc1cc(NC(=O)c2ccc(-n3ncc(C#N)c3N)cc2)n(C)n1`, the cytotoxicity at 10 µM was -0.0414%. Under `Cc1nc(CN(C)C2CCN(CCc3cnn(C)c3)C2)no1` (stereo unspecified) stands 3.63%.

Consider `CC(Cn1cccn1)NC(=O)NCc1cccnc1OC(C)C` (stereo unspecified), for which the cytotoxicity at 10 µM is -9.44%.

In the case of `CCc1nc(C2CCCN2C(=O)c2csc(COC)n2)no1` (stereo unspecified), the cytotoxicity at 10 µM was found to be 1.04%. Under `CC(Cn1cccn1)NCC(=O)NCCc1cccs1` (stereo unspecified) stands -12.7%; under `Cc1nc(C2CCCN(C(=O)COCCc3ccccc3)C2)no1` (stereo unspecified), -11.1%. Turning to `Cc1cnn(CC2CN(CC(=O)NCc3ccco3)CCO2)c1` (stereo unspecified), the cytotoxicity at 10 µM is -1.43%.

On to `O=C(CN1CCOC(Cn2cccn2)C1)NCc1ccccn1` (stereo unspecified), for which the cytotoxicity at 10 µM was -6.73%. Then `CC(=O)N1CCN(C(=O)NCCc2ccc(Cl)s2)CC1`, with -11.6%; and `CCOc1cccc(C(=O)N2CCC(c3n[nH]c(C4CC4)n3)CC2)c1`, with -16.8%; and `CCOc1ncccc1CNC(=O)N1CCC(n2cncn2)CC1`, with -1.26%. In the case of `Cc1cnn(CC2CCCN2C(=O)c2cccc3c2OCO3)c1` (stereo unspecified), the cytotoxicity at 10 µM was -5.25%.

On to `COc1ccc(C(=O)N2CCCC(CNS(C)(=O)=O)C2)cc1F` (stereo unspecified), for which the cytotoxicity at 10 µM was -5.45%. Consider `Cc1cc(NC(=O)C(C)N2CCCN(c3nccs3)CC2)on1` (stereo unspecified), for which the cytotoxicity at 10 µM amounted to 1.79%. On to `CC(C)C(=O)N(C)Cc1nc(N2CCCC2)ncc1-c1ccncc1`, for which the cytotoxicity at 10 µM was determined as 6.54%. `COc1cccc(CN2CCC3(CC2)CCN(c2ncccn2)C3)c1`: the cytotoxicity at 10 µM is -7.46%. `CCS(=O)(=O)N1CCOCC2(CCN(c3ccccn3)C2)C1` (stereo unspecified): the cytotoxicity at 10 µM stood at 5.66%.

On to `c1cc(CN2C[C@@H]3OCCN(CCN4CCCC4)[C@@H]3C2)cs1`, for which the cytotoxicity at 10 µM was -1.46%. Take `CNC(=O)[C@H]1C[C@@H]2CN(C(=O)c3ccc(C)nc3)C[C@@H]2N1C(C)C`: the cytotoxicity at 10 µM is -116%. For `Cc1cccc(CN2CCCCC23CCNC3)n1` (stereo unspecified), the cytotoxicity at 10 µM is 1.49%. Under `CCOCC1CN(Cc2nccs2)Cc2nn(CC3CC3)cc21` (stereo unspecified) stands -1.81%; under `O=C(O)c1cc2c(nc1-c1ccsc1)CCN(C1CCOC1)CC2` (stereo unspecified), 15%; under `c1cnc(N2CC3(CCN(Cc4ccncc4)C3)C2)nc1`, -82.8%. Under `CCN1C[C@@H]2[C@@H](OC)CCN(C(=O)Cc3ccsc3)[C@@H]2C1` stands 0.11%; under `CC1c2ncc(CN3CCN(C)CC3)n2CCN1Cc1ccc(F)cc1` (stereo unspecified), 2.49%. For the compound `Cc1ncsc1CN1CC[C@H]2OCC[C@@]2(C(=O)N2CCOCC2)C1`, the cytotoxicity at 10 µM stood at 6.91%.

On to `CCc1nnc2n1CCN(C=C1NN=C(c3occc3C)O1)C2`, for which the cytotoxicity at 10 µM was -10%.

On to `O=c1cc(CN2CC[C@@H]3CC[C@H](C2)N3)c2cccc3c2n1CCC3`, for which the cytotoxicity at 10 µM was determined as 9.64%. Under `O=C1C[C@@H]2CC[C@H](CN1)N2C(=O)CCc1ccccc1` stands -0.0739%; under `O=C1C[C@@H]2CC[C@H](CN1)N2C(=O)Cc1ccsc1`, 1.6%.
